Most compounds without a hit are left out; they make up all but 1.6% or so of the library.
PG9 binder: PG9 antibody binding by small molecule; TR-FRET gp120-PG9 antibody binding; inhibition, % at 6.7 µM; actives 0.43% (n = 360,000); AID 624416; in the data active means inhibition above about 8.5%
PKA-R2B activ: PKA-R2B complex activation | actives 0.079% (n = 340,000) | activation, % at 11.4 µM | PKA-R2B holoenzyme dissociation, Cy5-IP20 fluorescence polarization; R2B truncated from residue 108, S112A mutant; 0% DMSO only, 100% 113 µM cGMP;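 active means activation above a cutoff set at the mean over all compounds plus 3 SD, cut at about 18% in these data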;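 further: higher means more holoenzyme dissociation and a rise in polarization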
Rev-erbA mod: modulators of human Rev-erb alpha DNA binding; AID 1259318; activity, % at 10 µM; actives 0.79% (n = 370,000); Rev-erbα–FITC-DNA binding, fluorescence polarization, 90 min; P20393;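 active means activity above about 14%, limit read from the data; passing the limit was not always enough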;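 further: 0% = DMSO wells with 35 nM protein and 100% = DMSO wells with 750 nM protein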
NR2E3 ag-1: human photoreceptor-specific nuclear receptor agonism; actives 0.35% (n = 360,000); Q9Y5X4; inhibition of corepressor binding, % at 3.98 µM; CHO-S Gal4-NCOR/VP16-NR2E3 two-hybrid, luciferase;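 active means inhibition above the mean of all tested compounds plus 3 SD, cut at about 70% in these data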;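 further: 0% = DMSO with NR2E3 transfected cells and 100% = cells lacking NR2E3 construct; higher means lower luciferase signal from less NR2E3 corepressor binding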
Target sequence (Q9Y5X4 whole entry, looked up, the tested form may be a part): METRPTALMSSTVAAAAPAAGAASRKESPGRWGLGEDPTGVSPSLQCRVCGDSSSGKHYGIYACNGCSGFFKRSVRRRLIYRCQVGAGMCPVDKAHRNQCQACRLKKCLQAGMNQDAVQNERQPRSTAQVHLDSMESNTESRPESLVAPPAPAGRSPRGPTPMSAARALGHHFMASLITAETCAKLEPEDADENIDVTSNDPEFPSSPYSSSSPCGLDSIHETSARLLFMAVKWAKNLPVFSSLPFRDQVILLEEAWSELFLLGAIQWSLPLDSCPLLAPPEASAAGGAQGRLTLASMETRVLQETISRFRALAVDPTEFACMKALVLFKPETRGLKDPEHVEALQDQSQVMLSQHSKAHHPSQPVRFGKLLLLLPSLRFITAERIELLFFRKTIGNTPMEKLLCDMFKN
PKA-R1A act: activators of PKA-R1A complex; PKA-R1A dissociation, Cy5-IP20 fluorescence polarization; scaled: DMSO 0%, 113 µM cGMP 100%; activation, % at 11.4 µM; actives 0.083% (n = 340,000);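 active means percent activation above the mean of all tested compounds plus 3 SD, cut at about 19% in these data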;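 further: higher means more PKAc released from R1A so a rise in polarization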
NR2E3 ag-2: NR2E3 (human) agonism | actives 0.12% (n = 320,000) | inhibition of corepressor binding, % at 4.78 µM | AID 2300 | Q9Y5X4 | GST-NR2E3/biotin-RetCOR TR-FRET, 1536-well;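 active means percent inhibition above the cutoff of mean plus 3 SD of all tested compounds, set per screening campaign, cut at about 20% in these data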;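 further: 0% = DMSO wells and 100% = biotin wells as full block of FRET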
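Material: NR2E3–RetCOR corepressor complex | Quantity: 1.35 nM GST-tagged NR2E3 final | Schedule: 5 h at 4 °C | Replication: Singlicate compound wells | Reagent: RetCOR corepressor, biotinylated, 7 nM | Controls: Biotin wells as high control, 0.6% DMSO wells as low control | Signal: TR-FRET, Eu(K)-anti-GST donor, streptavidin-D2 acceptor, ex 340, em 617/671 nm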
NR1D1 mod conf: Rev-erb alpha (human) modulation, hit confirmation; activation, % at 25 µM; AID 1259319; shares compounds with Rev-erbA mod; Rev-erb alpha FITC-DNA binding, fluorescence polarization, 90 min; actives 61% (n = 3,000);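 active means activation at or above a set limit, or at least 3 SD above the negative control mean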;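 further: 0% = 35 nM protein with DMSO and 100% = 750 nM protein high control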
RORg DNA counter: affects RORgamma DNA binding in a Rev-erb alpha counter-screen; shares compounds with Rev-erbA mod; purified RORgamma protein-FITC-DNA binding, fluorescence polarization; IC50, µM; actives 8% (n = 910); AID 1259320;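 active means Compounds whose fitted half-maximal concentration for disrupting protein-DNA binding is below 10 micromolar; the record names Rev-erb in its text, so the target is in doubt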
* hit, by the source's call; i = inactive; x = no result shown.

SMILES | PG9 binder | PKA-R2B activ | Rev-erbA mod | NR2E3 ag-1 | PKA-R1A act | NR2E3 ag-2 | NR1D1 mod conf | others
Cc1nc(N(C)C2CCCCC2)c2nnn(Cc3ccc(F)cc3)c2n1 | -1 | -12 | 31* | -6 | 0 | x | -6
COC(=O)Nc1sc2c(c1C(=O)NCc1ccco1)CCC2 | -2 | -9 | 3 | -24 | -6 | 1 | x
CCN(C)c1nc(C)nc2c1nnn2Cc1ccccc1 | x | x | 3 | x | x | x | x
CCOc1ccc2c(c1)nc(SCC(=O)c1ccc(Br)s1)n2C | 1 | 13 | 25* | -12 | 4 | 6 | 14
CC(=O)c1ccc(N2CCN(S(=O)(=O)c3cc(-c4cc(C)no4)ccc3C(C)C)CC2)cc1 | 1 | 1 | 26* | -4 | -18 | -1 | 22*
COc1ccc(/C(C)=N/NC(=O)Cc2cc(=O)[nH][nH]2)cc1OC | x | x | -5 | x | x | x | x
COc1cc(OC)cc(-c2c(Sc3ccccc3)c3cc(-c4ccc(SC)cc4)ccc3n2C)c1 | 2 | x | 29* | -6 | x | x | 35* | RORg DNA counter=>40
O=C(COc1ccccc1)Nc1nc2cc3c(cc2s1)OCCO3 | 2 | 5 | 76* | -85 | -11 | -12 | 50* | RORg DNA counter=>40
CCOCCOC(=O)c1[nH]c2c(c1C)C(=O)CC(c1ccc(OC)c(OC)c1)C2 (configuration not stated) | -2 | -1 | -4 | -3 | 5 | 3 | x
Cc1coc2cc3oc(=O)c(Cc4ccccc4)c(C)c3cc12 | 5 | 8 | 32* | -20 | -5 | 4 | 43* | RORg DNA counter=>40
Cc1nn(CCCC(=O)Nc2cc(Oc3ccc(F)cc3)cc([N+](=O)[O-])c2)c(C)c1[N+](=O)[O-] | -2 | -14 | 0 | -19 | -7 | -1 | x
COc1ccc(CCC(=O)Nc2cccc(S(=O)(=O)N3CCCCCC3)c2)cc1OC | 1 | 6 | 0 | -15 | -6 | 2 | x
O=C(NCCC1=CCCCC1)c1ccc(Cl)c(S(=O)(=O)N2CCOCC2)c1 | 0 | -3 | -2 | 10 | -9 | 0 | x
CC(C)CC(N)c1csc(NC(=O)Nc2ccccc2Cc2ccccc2)n1 (configuration not stated) | -1 | x | 4 | 6 | x | x | x
O=C(NCc1cccs1)C1CCC(CNS(=O)(=O)c2cccc3cccnc23)CC1 (configuration not stated) | x | x | 2 | x | x | x | x
Cc1ccc2c(c1C)NC(=O)CC(c1ccccc1O)=N2 | 7 | -3 | 204* | -31 | -16 | 0 | 140* | RORg DNA counter=>40
Cc1cc(N2CCCCC2)nc(NCc2ccccc2)n1 | 0 | -11 | 0 | 45 | -11 | -2 | x
COc1ccc(C2=NN(C(=O)CSc3nc(=O)n4cc(C)ccc4n3)C(c3ccc(C)cc3)C2)cc1 (configuration not stated) | -2 | -6 | 57* | -11 | -3 | -5 | 20*
COc1ccccc1-c1cc(C(=O)Nc2c(C)n(C)n(-c3ccccc3)c2=O)no1 | 1 | -3 | -2 | 19 | -10 | 2 | x
CC(=O)c1cccc(NC(=O)c2cccc(NC(=O)c3ccco3)c2)c1 | 1 | -2 | 45* | 20 | -1 | 6 | 99* | RORg DNA counter=5.7*
O=C(O[C@H]1CC[C@@]23CCCN2C(=O)CCC[C@H]3C1)N1CCCC1 | x | x | -9 | x | x | x | x
Cc1onc(-c2ccccc2)c1C(=O)Nc1ccccc1N1CCOCC1 | 1 | 2 | 1 | -20 | -5 | -2 | x
CCc1ccc(/C=C2/SC(=S)N(CCCC(=O)Nc3cccc(C(=O)O)c3)C2=O)cc1 | -1 | -9 | -13 | -30 | 11 | x | x
Fc1cnc(N2CCc3ccccc32)nc1N1CCc2ccccc21 | 0 | -2 | 57* | -2 | -2 | -2 | 137* | RORg DNA counter=>40
CCCCCCSc1ccc(-c2nc3cnccn3c2NCCCC)cc1 | 3 | -10 | 25* | -7 | -5 | x | 14
SMILES | PG9 binder | PKA-R2B activ | Rev-erbA mod | NR2E3 ag-1 | PKA-R1A act | NR2E3 ag-2 | NR1D1 mod conf | others
O=C(CN1CCc2onc(-c3cccc(-n4cc(CO)nn4)c3)c2C1=O)N1CCOCC1 | x | x | 10 | x | x | x | x
Cc1sc(NC(=O)c2ccccc2)c(C(=O)NC(C)C)c1C | -1 | 1 | 24* | 5 | 3 | -1 | 3
O=C(N[C@@H](Cc1cccnc1)C(=O)N1CCC[C@H]1C(=O)NCCc1ccccc1Cl)c1cccs1 | -1 | x | -1 | x | x | x | x
CC(=O)Nc1cccc(-c2nc3ccccc3s2)c1 | -2 | -4 | -1 | -119 | -18 | 5 | x
CC(C)C[C@H](NC(=O)c1cccs1)C(=O)N1CCC[C@H]1C(=O)NCc1ccccc1 | 2 | x | 0 | x | x | x | x
Cc1nc2c(C(=O)NCCC(C)C)c[nH]n2c(=O)c1Cl | -3 | 6 | -5 | -4 | 0 | -4 | x
CCCCCNC(=O)c1c[nH]c2ccc(S(=O)(=O)N3CCC4(CC3)OCCO4)cc2c1=O | 1 | 2 | 38* | 5 | 1 | -2 | 48* | RORg DNA counter=>40
COc1ccc(N=Cc2c(O)n(-c3cccc(C)n3)c(=O)c3ccccc23)c(OC)c1 | 0 | 4 | 53* | 12 | -12 | 2 | 9
CCOc1nc(-c2ccccc2)ccc1-c1noc(-c2ccncc2)n1 | 3 | 1 | 29* | -8 | 11 | 5 | 24*
COc1cc(C(C)=O)ccc1OCC(=O)NC(=O)Nc1ccc(C)cc1C | 0 | -6 | 28* | -12 | 1 | x | -6
CCc1c(C)nc2ncnn2c1NCCc1ccc(OC)c(OC)c1 | 0 | -1 | -3 | 8 | -5 | 4 | x
CN(c1ccc(C(=O)NCCSCc2ccc(Cl)cc2)cc1)S(=O)(=O)c1ccccc1 | -1 | -12 | 3 | 0 | 4 | 2 | x
CCc1ccn2cc(-c3cc(-c4ccccc4)no3)nc2c1 | 2 | -2 | -9 | -15 | -3 | 3 | x
CCOC(=O)c1c(C)nc2sc3c(=O)n(-c4ccc(OC)cc4)cnc3c2c1-c1ccc(OC)cc1 | -1 | -3 | 35* | -18 | 1 | 3 | -14
COCCn1c(-c2ccc(Cl)cc2Cl)nc2c(c(=O)c3ccccc3n2C)c1=O | -2 | -2 | 65* | -10 | -10 | 0 | 23*
COc1cc(NC(=O)c2cc(S(=O)(=O)N3CCCCC3)ccc2N2CCOCC2)cc(OC)c1 | -1 | -5 | 22* | -32 | 2 | -1 | -6
CCCC#Cc1ccc(CC[C@H]2O[C@H]3CC[C@H](CO)O[C@H]3C[C@H]2NC(=O)CN2CCOCC2)cc1 | x | x | -4 | x | x | x | x
CC(C)[C@@H]1NC(=O)[C@H]2C[C@@]3(c4ccccc4)c4ccccc4N[C@H]3N2C1=O | x | x | -3 | x | x | x | x
Cc1cc(C(F)(F)F)c2c(N)c(C(=O)Nc3cc(C)on3)sc2n1 | 0 | 0 | 86* | 9 | -2 | 1 | 60* | RORg DNA counter=>40
CCOc1ccc(N(CC(=O)Nc2c(C)n(C)n(-c3ccccc3)c2=O)S(=O)(=O)c2cccs2)cc1 | x | x | 0 | x | x | x | x
CCn1c(=NC(=O)C2COc3ccccc3O2)sc2c(OC)ccc(OC)c21 (configuration not stated) | -1 | -15 | 47* | -35 | -10 | -1 | 18
